The values that follow come from ChEMBL document CHEMBL4052590, “Anti-Osteoporotic Activity of Harpagoside by Upregulation of the BMP2 and Wnt Signaling Pathways in Osteoblasts and Suppression of Differentiation in Osteoclasts” (J Nat Prod, 2017).

Series [1] has as its system MC3T3-E1. In words: Increase in OPG mRNA expression in mouse MC3T3-E1 cells up to 4 uM after 48 hrs in presence of ascorbic acid and beta-glycerophosphate by real-time PCR analysis. It is filed as functional, cell-based. In outline: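 MC3T3-E1 cells stimulated with 400 μM ascorbic acid and 5 mM β-glycerophosphate, with or without compound, 48 h. TRIzol RNA, real-time RT-PCR: 40 cycles of 95 °C 20 s, 56 °C 20 s, 72 °C 30 s. Ct of each transcript […] β-actin Ct, expressed relative to control samples.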

The subject of series [2] is MC3T3-E1. As to the kind of experiment: Upregulation of OPG protein expression in mouse MC3T3-E1 cells up to 4 uM after 48 hrs in presence of ascorbic acid and beta-glycerophosphate by Western blot analysis. It is filed as functional, cell-based. (In general: Immunoblotting shows a protein as a band on a membrane.)
Series [3] deals with MC3T3-E1. As to the kind of experiment: Upregulation of ALP protein expression in 2 days differentiated mouse MC3T3-E1 cells up to 4 uM after 48 hrs in presence of ascorbic acid and beta-glycerophosphate by Western blot analysis. It is filed as functional, cell-based.
The species entered for series [4] is Mus musculus. As to the kind of experiment: Activation of Wnt signaling pathway in mouse MC3T3-E1 cells assessed as increase in BMP2 mRNA expression after 48 hrs in presence of ascorbic acid and beta-glycerophosphate by real-time PCR analysis. It is filed as cell-based.
The species entered for series [5] is Mus musculus. As to the kind of experiment: Activation of Wnt signaling pathway in mouse MC3T3-E1 cells assessed as increase in BMP2 protein expression up to 4 uM after 48 hrs in presence of ascorbic acid and beta-glycerophosphate by Western blot analysis. The format is cell-based. The essentials: (§1)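 MC3T3-E1 cells given 400 μM ascorbic acid plus 5 mM β-glycerophosphate, exposed to test compound or not for 48 h. Lysed in boiling SDS sample buffer, protein measured by BCA. 40−50 μg of lysate run on 8% or 10% SDS-PAGE and transferred to PVDF. Blocked in 5% milk, probed with primary antibodies for 3 h at room temperature or overnight at 4 °C, detected by ECL.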

The nature of series [6]: Cytotoxicity against mouse osteoclasts assessed as effect on cell survival up to 4 uM after 72 hrs by MTT assay. It is filed as cell-based, Osteoclast. The following applies: read-out: Survival.
Series [7] deals with Osteoclast. As to the kind of experiment: Inhibition of RANKL/M-CSF-induced osteoclast differentiation in mouse bone marrow-derived osteoclasts assessed as reduction in formation of TRAP-positive cells after 5 days. The format is functional, cell-based. In outline:
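Bone marrow cells from 4-week-old mice were primed 24 h with 30 ng/mL M-CSF, then cultured with 100 ng/mL RANKL plus 30 ng/mL M-CSF. Compound was present or absent and medium was renewed every 2 days. On day 5 cells were fixed in 4% paraformaldehyde and TRAP-stained 1 h at 37 °C. Multinucleated TRAP-positive cells with ≥3 nuclei were counted as osteoclasts.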

Series [8] deals with Osteoclast. As to the kind of experiment: Inhibition of RANKL/M-CSF-induced osteoclast differentiation in mouse bone marrow-derived osteoclasts assessed as downregulation of NFATc1 protein expression up to 4 uM after 48 hrs by Western blot analysis. It is filed as functional, cell-based. In outline:
(§2)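 Mouse bone marrow cells were taken from 4-week-old mice and primed 24 h in 30 ng/mL M-CSF. They were then given 100 ng/mL RANKL plus 30 ng/mL M-CSF, with or without compound, for 48 h. Lysates were made in boiling SDS buffer and quantified by BCA. 40–50 μg was run on SDS-PAGE and immunoblotted on PVDF with β-actin reference and ECL read-out.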

For series [9], the system named is Osteoclast. In words: Inhibition of RANKL/M-CSF-induced osteoclast differentiation in mouse bone marrow-derived osteoclasts assessed as downregulation of c-Fos protein expression up to 4 uM after 48 hrs by Western blot analysis. It is filed as functional, cell-based. The essentials:
as §2

Series [10] relates to Mus musculus. As to the kind of experiment: Anti-osteoporotic activity in po dosed OVX-induced bone loss ICR mouse model assessed as increase in bone mineral density administered for 12 weeks by microcomputed tomography. It is filed as functional, organism-based.
Series [11] has as its system Mus musculus. In words: Anti-osteoporotic activity in ovariectomized ICR mouse assessed as suppression of changes in structure model index levels in femur at 2 to 10 mg/kg, po after 12 weeks by microcomputed tomography. The format is functional, organism-based.
For series [12], the system named is Mus musculus. In words: Decrease in OVX-induced increase in body weight in ICR mouse at 2 to 10 mg/kg, po for 12 weeks. It is filed as functional, organism-based.
The test system of series [13] is Mus musculus. In words: Effect on alkaline phosphatase activity in serum of OVX-induced bone loss ICR mouse model at 2 mg/kg, po for 12 weeks using p-NPP as substrate (reference value: 84.9 +/- 4.2 U/L). It is filed as functional.
Series [14] has as its system Mus musculus. As to the kind of experiment: Effect on TRAP activity in serum of OVX-induced bone loss ICR mouse model at 5 mg/kg, po for 12 weeks (reference value: 19.8 +/- 1.0 U/L). It is filed as functional.
The test system of series [15] is Mus musculus. As to the kind of experiment: Effect on TRAP activity in serum of OVX-induced bone loss ICR mouse model at 10 mg/kg, po for 12 weeks (reference value: 19.8 +/- 1.0 U/L). The format is functional.
In series [16] the test system is Mus musculus. In words: Effect on osteocalcin level in serum of OVX-induced bone loss ICR mouse model at 5 mg/kg, po for 12 weeks by ELISA (reference value: 176.9 +/- 4.7 ng/ml). The format is functional. (ELISA stands for enzyme-linked immunosorbent assay.)
The test system of series [17] is Mus musculus. In words: Effect on C-terminal telopeptide level in serum of OVX-induced bone loss ICR mouse model at 2 mg/kg, po for 12 weeks by ELISA (reference value: 95.7 +/- 3.8 ng/ml). It is filed as functional.
Series [18] concerns the target T1, Catenin beta-1 (Mus musculus) (UniProt Q02248).
T1 sequence (whole entry): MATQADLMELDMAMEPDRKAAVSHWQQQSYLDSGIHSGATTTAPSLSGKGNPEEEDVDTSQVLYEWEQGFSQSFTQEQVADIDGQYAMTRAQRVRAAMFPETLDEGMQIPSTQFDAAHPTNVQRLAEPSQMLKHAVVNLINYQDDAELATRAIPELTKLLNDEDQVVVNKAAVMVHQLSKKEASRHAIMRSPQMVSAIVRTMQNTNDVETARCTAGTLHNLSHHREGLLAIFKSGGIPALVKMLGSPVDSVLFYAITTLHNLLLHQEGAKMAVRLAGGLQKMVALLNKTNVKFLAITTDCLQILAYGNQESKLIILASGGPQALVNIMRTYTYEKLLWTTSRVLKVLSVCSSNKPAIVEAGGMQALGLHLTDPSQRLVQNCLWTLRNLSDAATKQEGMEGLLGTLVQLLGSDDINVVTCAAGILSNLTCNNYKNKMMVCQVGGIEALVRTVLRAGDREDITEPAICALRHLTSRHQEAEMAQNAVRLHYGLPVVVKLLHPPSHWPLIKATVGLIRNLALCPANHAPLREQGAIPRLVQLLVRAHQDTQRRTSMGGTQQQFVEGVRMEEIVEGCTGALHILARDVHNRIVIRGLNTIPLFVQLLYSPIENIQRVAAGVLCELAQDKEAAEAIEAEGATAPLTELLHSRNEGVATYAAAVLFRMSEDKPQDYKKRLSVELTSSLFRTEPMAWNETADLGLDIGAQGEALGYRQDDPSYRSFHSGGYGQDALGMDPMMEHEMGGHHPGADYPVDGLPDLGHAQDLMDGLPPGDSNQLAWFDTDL
As to the kind of experiment: Downregulation of beta-catenin phosphorylated protein expression in mouse MC3T3-E1 cells up to 4 uM after 48 hrs in presence of ascorbic acid and beta-glycerophosphate by Western blot analysis. It is filed as cell-based. The essentials:
as §1

The source made the active and inactive calls. No cut-off for these calls is given here.

In the case of `C[C@]1(OC(=O)/C=C/c2ccccc2)C[C@@H](O)[C@]2(O)C=CO[C@@H](O[C@@H]3O[C@H](CO)[C@@H](O)[C@H](O)[C@H]3O)[C@@H]21` [HARPAGOSIDE], the result (with MC3T3-E1 [1]; with MC3T3-E1 [2]; in the series filed under Mus musculus [5]; in the series on Mus musculus [11]; in the series with Mus musculus [12]; in series [18]) was Active. Besides, the Activity result was “Dose-dependent effect” in the series on MC3T3-E1 [3]; “Dose-dependent effect” in the series listed under Mus musculus [4]; “Dose-dependent effect” in the series with Mus musculus [10]; 78.5 U/L with Mus musculus [13]; 8.9 U/L with Mus musculus [14]; 7.7 U/L in the series on Mus musculus [15]. Also, the Activity in the series on Mus musculus [16] was found to be 162.7 ng/mL; in the series with Mus musculus [17], 88.5 ng/mL. The viability at 72 h in series [6] was over 85%. Further, the inhibition entry in the series with Osteoclast [7], in the series on Osteoclast [8] and with Osteoclast [9] was “Active” each time.
